Results on 20 compounds are retold here after ChEMBL document CHEMBL4425140, “Discovery of a Potent and Selective Coactivator Associated Arginine Methyltransferase 1 (CARM1) Inhibitor by Virtual Screening” (J Med Chem, 2016).

Active and inactive are the calls of the source. The calls are words filed in the database; no cut-off is given here.

Assay [1] addresses T1, Histone-arginine methyltransferase CARM1 (Homo sapiens, UniProt Q86X55).
T1 sequence (Q86X55 whole entry): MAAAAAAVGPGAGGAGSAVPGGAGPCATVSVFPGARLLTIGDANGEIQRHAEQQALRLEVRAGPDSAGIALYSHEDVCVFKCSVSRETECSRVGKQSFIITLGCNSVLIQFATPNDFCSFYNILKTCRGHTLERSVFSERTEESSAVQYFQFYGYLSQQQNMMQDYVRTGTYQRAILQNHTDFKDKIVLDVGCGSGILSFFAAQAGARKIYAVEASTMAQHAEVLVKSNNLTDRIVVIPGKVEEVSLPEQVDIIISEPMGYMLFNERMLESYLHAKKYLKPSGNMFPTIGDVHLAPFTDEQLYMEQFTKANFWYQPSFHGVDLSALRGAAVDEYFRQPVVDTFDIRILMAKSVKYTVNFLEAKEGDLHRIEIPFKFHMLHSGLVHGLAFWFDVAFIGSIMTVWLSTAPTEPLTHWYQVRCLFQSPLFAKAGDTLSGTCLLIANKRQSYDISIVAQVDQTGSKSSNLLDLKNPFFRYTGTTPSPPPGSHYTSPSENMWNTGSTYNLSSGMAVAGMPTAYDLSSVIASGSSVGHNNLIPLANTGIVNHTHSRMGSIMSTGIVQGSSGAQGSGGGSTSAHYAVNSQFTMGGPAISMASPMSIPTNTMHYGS
Kind of assay: Inhibition of full-length Halo-tagged human CARM1 (1 to 608 residues) expressed in 293-F cells using [3H]-SAM and biotinylated histone peptides by scintillation proximity based radiometric assay. In kind it is cell-based. A general note: SPA uses beads or plates that emit light when radiolabelled molecules are held near them.

Assay [2] concerns the target Protein arginine N-methyltransferase 6 (Homo sapiens, UniProt Q96LA8). Kind of assay: Inhibition of PRMT6 (unknown origin).
The target in assay [3] is Protein arginine N-methyltransferase 8 (Homo sapiens, UniProt Q9NR22). Kind of assay: Inhibition of PRMT8 (unknown origin).
Protein arginine N-methyltransferase 8, sequence (Q9NR22 whole entry): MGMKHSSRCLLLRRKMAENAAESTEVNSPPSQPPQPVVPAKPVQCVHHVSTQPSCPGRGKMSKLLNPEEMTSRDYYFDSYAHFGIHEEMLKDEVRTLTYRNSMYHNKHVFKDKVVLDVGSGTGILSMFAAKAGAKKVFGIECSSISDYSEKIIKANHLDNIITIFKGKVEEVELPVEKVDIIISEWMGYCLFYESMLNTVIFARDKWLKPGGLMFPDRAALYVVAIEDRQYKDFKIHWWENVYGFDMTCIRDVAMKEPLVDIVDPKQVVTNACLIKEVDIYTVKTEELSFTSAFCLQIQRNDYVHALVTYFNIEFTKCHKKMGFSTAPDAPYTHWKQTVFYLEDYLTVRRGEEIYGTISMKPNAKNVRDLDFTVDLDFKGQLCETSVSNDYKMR
Assay [4] concerns the target T2, Histone-arginine methyltransferase CARM1 (Homo sapiens) (UniProt Q86X55).
T2 sequence (whole entry): T1 sequence (Q86X55 whole entry)
Kind of assay: Inhibition of full-length Halo-tagged human CARM1 (1 to 608 residues) expressed in 293-F cells at 50 uM using [3H]-SAM and biotinylated histone peptides by scintillation proximity based radiometric assay. The format is cell-based. The gist of the method: (§1)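 Radiometric scintillation proximity assay. Tag-cleaved full-length human CARM1 (1–608) at 25 nM, with 0.7 μM C-terminally biotinylated H3 1–25 peptide and 1.9 μM [3H]-SAM in 20 mM bicine pH 8.5. Transfer of tritiated methyl to the peptide counted as cpm. Single compound concentration per line.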

Assay [5] concerns the target T2, Histone-arginine methyltransferase CARM1 (Homo sapiens). The experiment in a line: Inhibition of full-length Halo-tagged human CARM1 (1 to 608 residues) expressed in 293-F cells at 10 uM using [3H]-SAM and biotinylated histone peptides by scintillation proximity based radiometric assay. The format is cell-based. The gist of the method: as §1
Assay [6] concerns the target T1, Histone-arginine methyltransferase CARM1. Kind of assay: Binding affinity to full-length Halo-tagged human CARM1 (1 to 608 residues) expressed in 293-F cells by surface plasmon resonance assay. The method in brief: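 About 4500 RU of CARM1 amine-coupled to a CM5 chip, blank cell used for reference subtraction. Compounds serially diluted in DMSO, then into HBS-EP buffer at 5% DMSO final. Contact time 30 s at 75 μL/min.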
On the technique in general: SPR reads the build-up and loss of mass on a sensor chip optically.

Assay [7] addresses T2, Histone-arginine methyltransferase CARM1 (Homo sapiens). The experiment in a line: Binding affinity to full-length Halo-tagged human CARM1 (1 to 608 residues) expressed in 293-F cells assessed as change in aggregation temperature in presence of SAM by differential static light scattering. The format is cell-based. The gist of the method:
(§2)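 Full-length human CARM1 (residues 1–608) expressed as a HaloTag fusion in FreeStyle 293-F cells, HaloTag-purified, tag removed with TEV. Heated from 30 to 80 °C at 1 °C/min; aggregation temperature shift read by static light scattering.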

The target is the same in assay [8]. The experiment in a line: Binding affinity to full-length Halo-tagged human CARM1 (1 to 608 residues) expressed in 293-F cells assessed as change in melting temperature in presencee of SAM by Sypro orange dye based differential scanning fluorimetry. The format is cell-based. Background: DSF heats the sample and reads unfolding from a dye or from intrinsic fluorescence.

For assay [9] the target is unchanged. The experiment in a line: Binding affinity to full-length Halo-tagged human CARM1 (1 to 608 residues) expressed in 293-F cells assessed as change in melting temperature by Sypro orange dye based differential scanning fluorimetry. In kind it is cell-based.
Assay [10] has the same target. The experiment in a line: Binding affinity to full-length Halo-tagged human CARM1 (1 to 608 residues) expressed in 293-F cells assessed as change in aggregation temperature by differential static light scattering. The format is cell-based. The gist of the method: as §2
For assay [11] the target is unchanged. Kind of assay: Inhibition of CARM1 in HEK293 cells assessed as reduction in BAF155 methylation at 10 uM incubated for 48 hrs by SDS-PAGE and immunoblotting.
Assay [12] has the same target. The experiment in a line: Non-competitive inhibition of full-length Halo-tagged human CARM1 (1 to 608 residues) expressed in 293-F cells using [3H]-SAM and increasing biotinylated histone peptides by scintillation proximity based radiometric assay. The format is cell-based.
Assay [13] deals with T3, Protein arginine N-methyltransferase 7 (Homo sapiens, UniProt Q9NVM4).
T3 sequence (Q9NVM4 whole entry): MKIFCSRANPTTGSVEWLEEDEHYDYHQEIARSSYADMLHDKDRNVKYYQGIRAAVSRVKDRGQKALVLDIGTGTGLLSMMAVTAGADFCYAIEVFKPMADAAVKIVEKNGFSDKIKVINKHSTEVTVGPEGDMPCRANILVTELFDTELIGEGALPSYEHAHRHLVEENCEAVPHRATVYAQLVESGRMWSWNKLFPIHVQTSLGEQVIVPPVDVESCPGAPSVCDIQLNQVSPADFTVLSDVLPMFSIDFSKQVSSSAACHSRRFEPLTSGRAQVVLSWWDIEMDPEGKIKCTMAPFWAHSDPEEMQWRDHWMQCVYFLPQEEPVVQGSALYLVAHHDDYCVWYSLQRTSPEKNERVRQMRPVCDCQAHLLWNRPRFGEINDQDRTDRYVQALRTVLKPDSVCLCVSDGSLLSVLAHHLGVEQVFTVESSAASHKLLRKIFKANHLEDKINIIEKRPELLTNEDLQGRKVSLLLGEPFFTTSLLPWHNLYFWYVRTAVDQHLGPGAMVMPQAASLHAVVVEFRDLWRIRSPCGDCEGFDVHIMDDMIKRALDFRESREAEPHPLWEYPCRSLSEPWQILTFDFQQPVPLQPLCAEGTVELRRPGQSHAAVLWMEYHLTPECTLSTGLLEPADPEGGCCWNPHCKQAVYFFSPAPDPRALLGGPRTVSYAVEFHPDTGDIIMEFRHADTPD
Kind of assay: Inhibition of PRMT7 (unknown origin).

Assay [14] is described as follows: Selectivity index, ratio of IC50 for RMT6 (unknown origin) to IC50 for full-length Halo-tagged human CARM1 (1 to 608 residues) expressed in 293-F cells. In kind it is cell-based.
For assay [15], the target named is Protein arginine N-methyltransferase 3 (Homo sapiens, UniProt O60678). The experiment in a line: Inhibition of PRMT3 (unknown origin).
Protein arginine N-methyltransferase 3, sequence (O60678 whole entry): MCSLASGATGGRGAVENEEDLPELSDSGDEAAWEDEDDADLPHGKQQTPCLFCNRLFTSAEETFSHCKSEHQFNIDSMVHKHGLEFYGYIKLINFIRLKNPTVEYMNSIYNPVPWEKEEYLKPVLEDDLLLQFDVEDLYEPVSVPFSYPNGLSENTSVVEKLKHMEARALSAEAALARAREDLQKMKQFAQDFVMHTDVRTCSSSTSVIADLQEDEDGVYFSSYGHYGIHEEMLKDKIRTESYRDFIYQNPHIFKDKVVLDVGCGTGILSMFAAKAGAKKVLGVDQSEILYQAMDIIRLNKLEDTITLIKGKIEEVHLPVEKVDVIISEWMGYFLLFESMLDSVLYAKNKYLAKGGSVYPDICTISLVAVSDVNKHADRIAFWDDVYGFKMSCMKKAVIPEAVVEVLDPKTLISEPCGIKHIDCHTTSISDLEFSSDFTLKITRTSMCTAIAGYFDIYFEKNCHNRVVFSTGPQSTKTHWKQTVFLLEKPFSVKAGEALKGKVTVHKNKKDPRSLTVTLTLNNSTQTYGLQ
Assay [16] concerns the target T2, Histone-arginine methyltransferase CARM1 (Homo sapiens). Kind of assay: Inhibition of CARM1 in HEK293 cells assessed as reduction in BAF155 methylation at 1 uM incubated for 48 hrs by SDS-PAGE and immunoblotting.
In assay [17] the target is Protein arginine N-methyltransferase 5 (Homo sapiens, UniProt O14744). Kind of assay: Inhibition of PRMT5 (unknown origin).
Protein arginine N-methyltransferase 5, sequence (O14744 whole entry): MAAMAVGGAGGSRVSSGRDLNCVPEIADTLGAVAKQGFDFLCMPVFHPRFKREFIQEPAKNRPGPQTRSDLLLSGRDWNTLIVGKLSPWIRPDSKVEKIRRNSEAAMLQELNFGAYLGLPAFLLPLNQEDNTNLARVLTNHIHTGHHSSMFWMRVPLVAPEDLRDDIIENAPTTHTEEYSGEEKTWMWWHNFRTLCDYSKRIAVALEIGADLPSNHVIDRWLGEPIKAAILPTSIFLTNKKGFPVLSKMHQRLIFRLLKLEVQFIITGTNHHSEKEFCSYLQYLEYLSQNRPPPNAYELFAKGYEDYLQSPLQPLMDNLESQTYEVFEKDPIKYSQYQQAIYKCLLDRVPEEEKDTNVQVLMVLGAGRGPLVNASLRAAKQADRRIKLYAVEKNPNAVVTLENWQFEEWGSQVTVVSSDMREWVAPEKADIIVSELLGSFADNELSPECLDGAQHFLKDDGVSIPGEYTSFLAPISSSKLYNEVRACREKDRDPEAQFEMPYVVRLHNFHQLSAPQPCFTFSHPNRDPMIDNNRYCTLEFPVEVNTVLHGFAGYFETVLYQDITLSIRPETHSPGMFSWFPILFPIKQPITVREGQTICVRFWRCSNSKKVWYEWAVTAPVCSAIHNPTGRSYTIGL
The target in assay [18] is Protein arginine N-methyltransferase 1 (Homo sapiens, UniProt Q99873). The experiment in a line: Inhibition of PRMT1 (unknown origin).
Protein arginine N-methyltransferase 1, sequence (Q99873 whole entry, the tested form may be a part): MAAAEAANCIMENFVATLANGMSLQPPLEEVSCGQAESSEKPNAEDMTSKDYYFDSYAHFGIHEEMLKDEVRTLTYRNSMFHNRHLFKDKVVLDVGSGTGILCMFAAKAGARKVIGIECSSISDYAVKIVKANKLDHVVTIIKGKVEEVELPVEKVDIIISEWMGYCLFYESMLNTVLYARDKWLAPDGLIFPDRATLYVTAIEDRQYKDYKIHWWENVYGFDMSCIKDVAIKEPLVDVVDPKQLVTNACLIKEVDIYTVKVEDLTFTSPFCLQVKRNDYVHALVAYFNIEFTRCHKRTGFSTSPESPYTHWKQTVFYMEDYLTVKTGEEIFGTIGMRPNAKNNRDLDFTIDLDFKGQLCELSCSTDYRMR
The target in assay [19] is T2, Histone-arginine methyltransferase CARM1 (Homo sapiens). The experiment in a line: Non-competitive inhibition of full-length Halo-tagged human CARM1 (1 to 608 residues) expressed in 293-F cells using increasing [3H]-SAM and biotinylated histone peptides by scintillation proximity based radiometric assay. The format is cell-based.

Protein arginine N-methyltransferase 6, sequence (Q96LA8 whole entry): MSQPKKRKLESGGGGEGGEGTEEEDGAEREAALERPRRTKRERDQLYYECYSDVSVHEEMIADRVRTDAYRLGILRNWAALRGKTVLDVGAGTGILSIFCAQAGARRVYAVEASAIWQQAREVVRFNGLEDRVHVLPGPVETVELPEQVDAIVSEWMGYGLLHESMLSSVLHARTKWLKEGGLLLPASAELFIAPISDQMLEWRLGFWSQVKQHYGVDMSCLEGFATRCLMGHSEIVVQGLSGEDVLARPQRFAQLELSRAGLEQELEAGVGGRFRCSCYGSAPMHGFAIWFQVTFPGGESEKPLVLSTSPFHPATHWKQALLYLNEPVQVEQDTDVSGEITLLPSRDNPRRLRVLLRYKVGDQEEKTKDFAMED

Turning to `CN[C@@H](C)C(=O)NCc1cccnc1Oc1ccc(F)cc1F`, the IC50 entry in assay [1] and in assay [2] was “Not Active” throughout.

Consider `CCC(c1ccc(OC)cc1)N(C)CCN` (configuration not stated), for which the values for the IC50 entry in assay [1], in assay [3] and in assay [2] (read-out: IC50) were “Not Active”, “Not Active” and over 25 µM, respectively.

For `CN(CCN)Cc1ccccc1`, the half-maximal inhibitory concentration (IC50) in assay [1] (read-out: IC50) was 7.5 µM; in assay [3] (read-out: IC50) it was 6 µM; in assay [2] (read-out: IC50), 2.5 µM. Also, the inhibition entry in assay [4] and in assay [5] was “Active” throughout.

Consider `NC1(C(=O)NCc2cccnc2Oc2ccc(F)cc2F)CC1`, for which the IC50 result in assay [1] and in [2] was “Not Active” in each case.

Consider `CNCCNC1CCN(c2cccc(-c3ccnc(C)n3)c2)CC1`, for which the IC50 in [1] (read-out: IC50) is 11.1 µM; in [3] (read-out: IC50), 26 µM; in assay [2] (read-out: IC50) it was 8.9 µM. Also, the inhibition entry in assay [4] and in assay [5] was “Active” each time.

Consider `NCC(=O)NCCc1ccccc1`, for which the IC50 is 20.5 µM in assay [1] (read-out: IC50), “Not Active” in assay [3] and “Not Active” in [2]. Moreover, the Kd entry in assay [6] was “Not Active”.

With `CNCCN1CCCC1`, the IC50 is 3.1 µM in assay [1] (read-out: IC50), 10 µM in assay [3] (read-out: IC50) and 1.9 µM in [2] (read-out: IC50). Further, the inhibition result in assay [4] and in assay [5] was “Active” in each case.

`Cc1cc(C)n(-c2ccc(CNC(=O)C(C)N)cc2)n1` (configuration not stated): the IC50 entry in assay [1] and in [2] was “Not Active” throughout.

For the compound `C[C@H](N)C(=O)NCc1cccnc1Oc1ccc(F)cc1F`, the IC50 in [1] (read-out: IC50) was 1.9 µM; in [3], “Not Active”; in assay [2] (read-out: IC50) it was 14 µM. The result in assay [7] and in assay [8] was Active. For the same compound, the inhibition entry in assay [4] and in assay [5] was “Active” in each case. Further, the equilibrium dissociation constant (Kd) in assay [6] (read-out: Kd) worked out at 9 µM. Also, the ΔTm in assay [9] is 2.1 °C; in [10], 1.9 °C.

For `NCCN1CCC(c2nnc(Cn3ccnc3)n2C2CC2)CC1`, the figures for the IC50 in assay [1] (read-out: IC50), in assay [3] and in assay [2] were over 50 µM, “Not Active” and “Not Active”, respectively. The inhibition result in assay [4] and in [5] was “Active” each time.

Regarding `C[C@H](N)C(=O)NCc1cccnc1N(C)Cc1ccccc1`, the IC50 is over 30 µM in [1] (read-out: IC50), “Not Active” in assay [3] and “Not Active” in assay [2]. The inhibition result in [4] and in assay [5] was “Active” each time.

For `CC(N)C(=O)NCc1ccccc1` (configuration not stated), the IC50 in assay [1] (read-out: IC50) was over 20 µM; in assay [3] it was “Not Active”; in assay [2], “Not Active”. For the same compound, the inhibition entry in assay [4] and in assay [5] was “Active” in each case.

Turning to `CNCCN1CCC(OCc2ccccc2)CC1`, the inhibition result in [11] is “Active”.

Turning to `CC(Cc1c[nH]c2ccccc12)NC(=O)CN` (configuration not stated), the IC50 in [1] (read-out: IC50) is over 65 µM; in assay [3] it was “Not Active”; in assay [2] it was “Not Active”. The inhibition entry in assay [4] and in assay [5] was “Active” each time.

With `CC(C)(N)C(=O)NCc1cccnc1Oc1ccc(F)cc1F`, the IC50 result in assay [1] and in [2] was “Not Active” each time.

`Cc1cc(OCCNCCN)ccc1C(C)C`: the IC50 is 16.6 µM in assay [1] (read-out: IC50), “Not Active” in [3] and “Not Active” in assay [2]. For the same compound, the Kd result in assay [6] was “Not Active”.

`CNCC(=O)NCc1cccnc1Oc1ccc(F)cc1F`: the IC50 result in [1] and in assay [2] was “Not Active” in each case.

`C[C@@H](N)C(=O)NCc1cccnc1Oc1ccc(F)cc1F`: the IC50 in assay [1] (read-out: IC50) is over 40 µM; in assay [2] it was “Not Active”.

Turning to `Cc1cc(C)cc(Oc2ccc(CNC(=O)[C@H](C)N)cc2C)c1`, the inhibition result in assay [12] and in assay [19] was “Active” in each case. The IC50 in [1] (read-out: IC50) was 0.05 µM; in assay [13] it was over 100 µM; in [3] (read-out: IC50) it was over 50 µM; in [2] (read-out: IC50), 5.2 µM; in [15], over 100 µM; in [17] it was over 100 µM. The IC50 in assay [18] was over 100 µM. In addition, the inhibition entry in assay [11] and in assay [16] was “inactive” throughout. Also, the Ratio IC50 in assay [14] is over 100.

For `NCC(=O)NCc1cccnc1Oc1ccc(F)cc1F`, in [2], the IC50 result is “Not Active”.

The IC50 is the concentration that inhibits the measured activity by half. By Kd is commonly meant the concentration at which binding is half-saturated. One may read the ΔTm as the change in melting temperature against a reference sample.
